# Experimental data taken from ChEMBL document CHEMBL2062460, “Disubstituted thiourea derivatives and their activity on CNS: synthesis and biological evaluation” (Eur J Med Chem, 2012).
# The source made the active and inactive calls. No cut-off for these calls is given here.
# Key:
# [1] = Cytotoxicity against human MT4 cells after 96 hrs by MTT assay; format: cell-based
# CCRF-CEM = test: Cytotoxicity against human CCRF-CEM cells after 96 hrs by MTT assay; format: functional
# Method in brief: (§1)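 Haematological tumour lines were seeded at 1 × 10^5 cells/ml in RPMI-1640 with 10% FCS plus penicillin/streptomycin. Serial dilutions from a 100 mM DMSO stock were added. After 96 h at 37 °C in 5% CO2, viability was read by MTT. The 50% proliferation-inhibiting concentration (µM) was obtained by linear regression against untreated controls, which completed at least three rounds of multiplication. Values are means of three determinations.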
# WIL2-NS = test: Cytotoxicity against human WIL2-NS cells after 96 hrs by MTT assay; format: functional; method in brief: as §1
# CCRF-SB = test: Cytotoxicity against human CCRF-SB cells after 96 hrs by MTT assay; format: functional; method in brief: as §1
# SK-MEL-28 = test: Cytotoxicity against human SK-MEL-28 cells after 96 hrs by MTT assay; format: functional; details: SK-MEL-28, 96 h
# Method in brief: (§2)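 Solid tumour lines were seeded at 1 × 10^5 cells/ml in line-specific media with 10% FCS and antibiotics. Serial dilutions from a 100 mM DMSO stock were added. After 96 h at 37 °C in 5% CO2, viability was read by MTT. The 50% growth-inhibiting concentration (µM) was obtained by linear regression versus untreated controls. Values are means of three independent determinations.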
# MCF7 = test: Cytotoxicity against human MCF7 cells after 96 hrs by MTT assay; format: functional; details: MCF7, 96 h; method in brief: as §2
# SK-MES-1 = test: Cytotoxicity against human SKMES1 cells after 96 hrs by MTT assay; format: functional; details: SK-MES-1, 96 h; method in brief: as §2
# HepG2 = test: Cytotoxicity against human HepG2 cells after 96 hrs by MTT assay; format: functional; details: HepG2, 96 h; method in brief: as §2
# DU-145 = test: Cytotoxicity against human DU145 cells after 96 hrs by MTT assay; format: functional; details: DU-145, 96 h; method in brief: as §2
# Mus musculus [2] = test: Toxicity in Albino Swiss mouse assessed as locomotor activity administered at doses equivalent to 0.1 ED50, ip measured after 1 hr for 30 mins; format: organism-based; details: in vivo
# Method in brief: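 Spontaneous locomotor activity of single male Albino Swiss mice in photoresistor actometers (two light beams), beam crossings recorded for 30 min, starting 60 min after i.p. compound in 0.5% methylcellulose.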
# Mus musculus [3] = test: Toxicity in Albino Swiss mouse assessed as effect on amphetamine-induced hyperactivity administered at doses equivalent to 0.1 ED50, ip; format: organism-based; details: in vivo
# Method in brief: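 Compound i.p. in 0.5% methylcellulose 60 min before test; amphetamine 5 mg/kg s.c. 30 min before test; single mice in photoresistor actometers, light-beam crossings counted for 30 min.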
# Mus musculus [4] = test: Antinociceptive activity in Albino Swiss mouse administered at doses equivalent to 0.025 to 0.1 ED50, ip; format: functional, organism-based
# Mus musculus [5] = test: Antinociceptive activity in Albino Swiss mouse administered at doses equivalent to 0.025 to 0.1 ED50, ip in presence of naloxone; format: functional, organism-based
# Method in brief: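 Acetic acid (0.6%, i.p.) writhing test in male Albino Swiss mice, compound i.p. in 0.5% methylcellulose 60 min prior, with naloxone 5 mg/kg s.c.; writhes counted 10 min from 5 min post-acid; mean ± S.E.M., 8–10 mice per group.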
# Mus musculus [6] = test: Toxicity in Albino Swiss mouse assessed as motor coordination administered at doses equivalent to 0.1 ED50, ip by chimney test; format: organism-based; details: in vivo
# Mus musculus [7] = test: Toxicity in Albino Swiss mouse assessed as motor coordination administered at doses equivalent to 0.1 ED50, ip by rota rod test; format: organism-based; details: in vivo
# Mus musculus [8] = test: Anticonvulsant activity in Albino Swiss mouse assessed as protection against pentylenetetrazole-induced severity of clonic or tonic seizures administered at doses equivalent to 0.1 ED50, ip; format: functional, organism-based
# Mus musculus [9] = test: Anticonvulsant activity in Albino Swiss mouse assessed as protection against pentylenetetrazole-induced mortality administered at doses equivalent to 0.1 ED50, ip; format: functional, organism-based
# Mus musculus [10] = test: Reduction of 5-hydroxytryptophan-induced head twitch in Albino Swiss mouse administered at doses equivalent to 0.1 ED50, ip; format: functional, organism-based
# Mus musculus [11] = test: Reduction of body temperature in normothermic Albino Swiss mouse administered at doses equivalent to 0.1 ED50, ip measured in rectum by thermistor thermometer analysis; format: ADME, organism-based; details: in vivo
# [12] = test system: Staphylococcus epidermidis; test: Antibacterial activity against methicillin-resistant Staphylococcus epidermidis clinical isolate 311/08 after 18 hrs by twofold serial agar dilution technique; format: functional; details: clinical isolate 311/08, 18 h
# Method in brief: (§3)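 Clinical isolates came from patients in Warsaw Medical University Hospitals and were classed as methicillin-susceptible or -resistant. MIC was determined by twofold serial agar dilution on Mueller–Hinton II agar (CLSI), 3.125–400 µg/mL in agar, with compounds in methanol or DMSO. Inoculum was 10^4 CFU/mL and plates were read after 18 h at 35 °C.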
# [13] = test system: Staphylococcus epidermidis; test: Antibacterial activity against methicillin-resistant Staphylococcus epidermidis clinical isolate 315/08 after 18 hrs by twofold serial agar dilution technique; format: functional; details: clinical isolate 315/08, 18 h; method in brief: as §3
# [14] = test system: Staphylococcus epidermidis; test: Antibacterial activity against methicillin-resistant Staphylococcus epidermidis clinical isolate 316/08 after 18 hrs by twofold serial agar dilution technique; format: functional; details: clinical isolate 316/08, 18 h; method in brief: as §3
# [15] = test system: Staphylococcus epidermidis; test: Antibacterial activity against methicillin-resistant Staphylococcus epidermidis clinical isolate 317/08 after 18 hrs by twofold serial agar dilution technique; format: functional; details: clinical isolate 317/08, 18 h; method in brief: as §3
# [16] = test system: Staphylococcus epidermidis; test: Antibacterial activity against methicillin-resistant Staphylococcus epidermidis clinical isolate 318/08 after 18 hrs by twofold serial agar dilution technique; format: functional; details: clinical isolate 318/08, 18 h; method in brief: as §3
# [17] = test system: Staphylococcus epidermidis; test: Antibacterial activity against methicillin-resistant Staphylococcus epidermidis clinical isolate 340/09 after 18 hrs by twofold serial agar dilution technique; format: functional; details: clinical isolate 340/09, 18 h; method in brief: as §3
# [18] = test system: Staphylococcus epidermidis; test: Antibacterial activity against methicillin-resistant Staphylococcus epidermidis clinical isolate 341/09 after 18 hrs by twofold serial agar dilution technique; format: functional; details: clinical isolate 341/09, 18 h; method in brief: as §3
# [19] = test system: Staphylococcus epidermidis; test: Antibacterial activity against methicillin-resistant Staphylococcus epidermidis clinical isolate 342/09 after 18 hrs by twofold serial agar dilution technique; format: functional; details: clinical isolate 342/09, 18 h; method in brief: as §3
# [20] = test system: Staphylococcus epidermidis; test: Antibacterial activity against methicillin-resistant Staphylococcus epidermidis clinical isolate 343/09 after 18 hrs by twofold serial agar dilution technique; format: functional; details: clinical isolate 343/09, 18 h; method in brief: as §3
# [21] = test system: Staphylococcus epidermidis; test: Antibacterial activity against methicillin-resistant Staphylococcus epidermidis clinical isolate 377/09 after 18 hrs by twofold serial agar dilution technique; format: functional; details: clinical isolate 377/09, 18 h; method in brief: as §3
# [22] = test system: Human immunodeficiency virus 1; test: Antiviral activity against HIV1 infected in human MT4 cells assessed as virus-induced cytopathogenicity after 4 days by MTT assay; format: functional, organism-based; details: Human immunodeficiency virus 1, MT4, 96 h
# [23] = Cytotoxicity against human MRC5 cells after 96 hrs by MTT assay; format: cell-based
# Method in brief: (§4)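 Normal fibroblasts seeded at 1 × 10^5 cells/ml in specific media with 10% FCS and antibiotics; serial compound dilutions (100 mM DMSO stock); 96 h at 37 °C, 5% CO2; MTT read-out; 50% proliferation-reduction concentration by linear regression vs untreated controls; mean of three determinations.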
# [24] = Cytotoxicity against human CRL7065 cells after 96 hrs by MTT assay; format: cell-based, CRL-7065; method in brief: as §4
smiles,measurement,setting,value
CC[C@@]1(O)C(=O)OCc2c1cc1n(c2=O)Cc2cc3ccccc3nc2-1 [CAMPTOTHECIN],CC50 at 96 h,[1],0.004 µM
same,CC50,CCRF-CEM,0.003 µM
same,CC50,WIL2-NS,0.005 µM
same,CC50,CCRF-SB,0.004 µM
same,CC50,SK-MEL-28,0.07 µM
same,CC50,MCF7,0.08 µM
same,CC50,SK-MES-1,0.05 µM
same,CC50,HepG2,0.04 µM
same,CC50,DU-145,0.08 µM
Nc1ncnn1/C(S)=N/Cc1ccccc1,Activity,Mus musculus [2],Non-toxic
same,Activity,Mus musculus [3],Non-toxic
same,Activity,Mus musculus [4],Active
same,Activity,Mus musculus [5],inactive
same,Activity,Mus musculus [6],Non-toxic
same,Activity,Mus musculus [7],Non-toxic
same,Activity,Mus musculus [8],inactive
same,Activity,Mus musculus [9],inactive
same,Activity,Mus musculus [10],Active
same,Activity,Mus musculus [11],Toxic
same,MIC,[12],> 400 mg/L
same,MIC,[13],> 400 mg/L
same,MIC,[14],> 400 mg/L
same,MIC,[15],> 400 mg/L
same,MIC,[16],> 400 mg/L
same,MIC,[17],> 400 mg/L
same,MIC,[18],> 400 mg/L
same,MIC,[19],> 400 mg/L
same,MIC,[20],> 400 mg/L
same,MIC,[21],> 400 mg/L
same,CC50 at 96 h,[1],7.4 µM
same,EC50,[22],> 7.4 µM
same,CC50,CCRF-CEM,39 µM
same,CC50,WIL2-NS,52 µM
same,CC50,CCRF-SB,42 µM
same,CC50,SK-MEL-28,72 µM
same,CC50,MCF7,49 µM
same,CC50,SK-MES-1,85 µM
same,CC50,HepG2,78 µM
same,CC50,DU-145,11 µM
same,CC50 at 96 h,[23],43 µM
same,CC50 at 96 h,[24],47 µM
